Here are results for 7 compounds from paper PMC11905928 (Cell reports. Physical science, 2024).

As usually defined, the viability is a per cent measure of how many cells are alive, often set against a control. By IC50 is commonly meant the concentration that inhibits the measured activity by half. For orientation: solubility means how much of the substance goes into solution per volume.

Converted amounts (≈) assume the structure as drawn. Counter-ions that a name gives are not always drawn. Like-named read-outs stand apart in the source and are kept apart here.

For series [1], the system named is human microglia cells (C20 cell line). As to the kind of experiment: MTT cell viability, protection against Aβ1–42 induced toxicity. Particulars: 48 h; for viability: C20, Aβ1–42 500 nM; for viability at 0.5 µM: Homo sapiens, Microglia. In kind it is cell-based.
Series [2] has as its target Aβ19–20 (FF) dimerization (Homo sapiens, UniProt P05067). As to the kind of experiment: biochemical. The conditions noted are these: for IC50: Hill equation, FJ, 200 mM KCl.
For a further series, the system named is C20 cells. In words: MTT cell viability, compound by itself. The class given is cell-based, human. In a few lines: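 MTT assay on human microglial C20 cells, run by dose and also by incubation time at 1 uM of test compound. At least three independent experiments, each with 10 technical replicates; error bars are SDs.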
In another series the target is Aβ1–42 aggregation (Homo sapiens, UniProt P05067). As to the kind of experiment: Thioflavin T. Particulars: for normalized fluorescent intensity with respect to positive control Aβ1–42+ThT: Aβ1–42 preincubated 24 h. In kind it is biochemical.
The next series can be described thus: Solubility. In kind it is physicochemical.
Series [3] concerns neuroblastoma SH-SY5Y cells. In words: MTT cell viability, Aβ1–42 treated neuroblastoma cells. In kind it is cell-based. The conditions noted are these: 10 μM Aβ1–42, Figure S32.

Chain of Aβ1–42 aggregation (P05067 672-713): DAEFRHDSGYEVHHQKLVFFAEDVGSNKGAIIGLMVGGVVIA

As to `O=C(/C=C/c1ccc(O)c(O)c1)O[C@H](Cc1ccc(O)c(O)c1)C(=O)O` [Rosmarinic acid (RA), rosmarinic acid, reference compound], the figures for the viability in series [1] (compound 1 μM) and in series [1] (compound 5 μM) were 66% ± 2% and 69% ± 2%, respectively. Also, the viability at 0.5 µM in series [1] was found to be 67%. Half-maximal inhibition in series [2] (IC50 on the FF-dimerization) (IC50) required 13.1 µM.

As to `Cc1c2ccncc2c(C)c2c1[nH]c1ccccc12` [Ellipticine], the “C20 cell viability at high concentrations (in words)” value with C20 cells (high-concentration range such as 5 μM, Figure S31) is reported as “significantly influenced”. The “normalized fluorescent intensity with respect to positive control Aβ1–42+ThT” value is given as 106% on Aβ1–42 aggregation (0.2 μM compound, ThT 3.75 μM) and 112% at Aβ1–42 aggregation (0.5 μM compound, ThT 3.75 μM). Moreover, the “effect on Aβ1–42 aggregation (in words)” value on Aβ1–42 aggregation (concentration >1 μM) is listed as “inhibition effect”; at Aβ1–42 aggregation (low-concentration range ≤0.5 μM) it was “stimulator”. For the same compound, the viability in series [1] (compound 0.05 μM) is reported as 65% ± 3%; in series [1] (compound 0.1 μM), 64% ± 4%. This compound gave a viability at 0.5 µM in series [1] of 61%. In addition, the solubility in the series “Solubility” (aqueous buffer) was at most 200 µM; in “Solubility” (methanol-water (16:84 v/v), aqueous with cosolvent or surfactant or cyclodextrin), 1200 µM (≈ 296 µg/mL). In addition, in series [3], the “effect on cells treated with Aβ1–42 (in words)” value is recorded as “protective effects”. Besides, the “effect on the FF-dimerization (in words)” value in series [2] (single-molecule screening of NIH library) is “concentration-dependent promotion effect”.

Turning to `O=C(O[C@@H]1Cc2c(O)cc(O)cc2O[C@@H]1c1cc(O)c(O)c(O)c1)c1cc(O)c(O)c(O)c1` [Epigallocatechin gallate (EGCG), epigallocatechin gallate], the IC50 in series [2] (read-out: IC50 on the FF-dimerization) came to 26.3 µM.

`C[C@H](Cc1ccc(O)c(O)c1)[C@@H](C)Cc1ccc(O)c(O)c1` [Nordihydroguaiaretic acid (NDGA), nordihydroguaiaretic acid] yielded an IC50 in series [2] (IC50 on the FF-dimerization) of 107 µM.

On to `CN(C)[C@@H]1C(O)=C(C(N)=O)C(=O)[C@@]2(O)C(O)=C3C(=O)c4c(O)cccc4[C@@](C)(O)[C@H]3C[C@@H]12` [Tetracycline, tetracycline], for which the IC50 in series [2] (IC50 on the FF-dimerization) turned out to be 77.6 µM.

Consider `COc1cccc2c1C(=O)c1c(O)c3c(c(O)c1C2=O)C[C@@](O)(C(C)=O)C[C@@H]3O[C@H]1C[C@H](N)[C@H](O)[C@H](C)O1` [Daunorubicin hydrochloride, reference compound], for which the “toxicity of the compound by itself (in words)” value with C20 cells (C20 cells) is reported as “showed a toxicity effect by itself”. The “effect on Aβ1–42 aggregation (in words)” value on Aβ1–42 aggregation (after 24-h incubation, ThT 3.75 μM) was “inhibitory effects”. Inhibition in series [2] (IC50 on the FF-dimerization) was half-maximal at 3.5 µM (IC50).

For `COc1cc(/C=C/C(=O)CC(=O)/C=C/c2ccc(O)c(OC)c2)ccc1O` [curcumin], in series [2], the “effect on the FF-dimerization (in words)” value was “strong inhibition effect”.
